Test results taken from ChEMBL document CHEMBL1155300, “Substituted 3-(4-(1,3,5-triazin-2-yl)-phenyl)-2-aminopropanoic acids as novel tryptophan hydroxylase inhibitors” (Bioorg Med Chem Lett, 2009).
Activity calls are given as the source filed them. The calls are words filed in the database; no cut-off is given here.

Experiments:
[1] = molecular target: T1, Tryptophan 5-hydroxylase 1 (Homo sapiens, UniProt P17752); assay: Inhibition of human recombinant TPH1 by continuous fluorescence assay
T1 sequence (P17752 whole entry): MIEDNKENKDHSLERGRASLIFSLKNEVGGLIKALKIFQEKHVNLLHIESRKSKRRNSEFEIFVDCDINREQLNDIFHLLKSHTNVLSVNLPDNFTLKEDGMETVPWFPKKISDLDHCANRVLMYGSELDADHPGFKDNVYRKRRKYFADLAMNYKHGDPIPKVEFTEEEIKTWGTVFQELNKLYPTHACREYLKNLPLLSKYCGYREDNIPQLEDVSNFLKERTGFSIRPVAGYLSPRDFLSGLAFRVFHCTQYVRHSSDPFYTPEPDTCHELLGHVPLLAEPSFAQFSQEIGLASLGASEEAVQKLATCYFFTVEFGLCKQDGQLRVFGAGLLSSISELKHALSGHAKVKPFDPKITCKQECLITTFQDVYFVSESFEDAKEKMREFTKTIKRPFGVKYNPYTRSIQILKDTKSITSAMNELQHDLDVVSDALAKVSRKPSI
In short: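 Purified recombinant human TPH1 was tested in a continuous fluorescence assay. IC50 was taken from inhibition of enzyme activity.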

RBL-2H3 = assay: Inhibition of serotonin biosynthesis in rat RBL2H3 cells after 3 days; type: functional, cell-based; conditions: RBL-2H3, 72 h
In short: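 Serotonin biosynthesis was measured in rat mastocytoma RBL-2H3 cells. EC50 was taken from inhibition of that biosynthesis.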

Mus musculus [2] = assay: AUC in C57 albino mouse at 10 mg/kg, po; type: ADME, organism-based, Plasma; design: dose 10 mg/kg, route oral; conditions: in vivo
In short: (§1)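 Male C57-albino mice were used in two groups. One group received a single 1 mg/kg intravenous injection and the other a 10 mg/kg oral gavage dose. Plasma levels gave clearance and Vss (iv), and Cmax, AUC and oral bioavailability (po).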

[3] = Oral bioavailability in C57 albino mouse at 10 mg/kg; type: ADME, organism-based; conditions: in vivo; in short: as §1
[4] = Cmax in C57 albino mouse at 10 mg/kg, po; type: ADME, organism-based; design: dose 10 mg/kg, route oral; conditions: in vivo; in short: as §1
Mus musculus [5] = assay: Reduction of serotonin level in mouse duodenum at 100 mg/kg, po bid for 5 days; type: functional; design: scale not given: the % may be the effect or the level left
In short: (§2)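 Mice were dosed at 100 mg/kg twice daily (200 mg/kg/day) for five days, by intraperitoneal injection or oral gavage. 5-HT levels were then measured in blood and intestine (duodenum) and reported as percent decrease.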

[6] = Plasma clearance in C57 albino mouse at 1 mg/kg, iv; type: ADME, organism-based; design: dose 1 mg/kg, route intravenous; in short: as §1
Mus musculus [7] = assay: Reduction of serotonin level in mouse blood at 100 mg/kg, ip bid for 8 days; type: functional; design: scale not given: the % may be the effect or the level left; conditions: route intraperitoneal
Mus musculus [8] = assay: Reduction of serotonin level in mouse duodenum at 100 mg/kg, ip bid for 5 days; type: functional; design: scale not given: the % may be the effect or the level left; conditions: route intraperitoneal; in short: as §2
Mus musculus [9] = species on record: Mus musculus; assay: Reduction of serotonin level in mouse brain; type: functional, organism-based
Mus musculus [10] = assay: Reduction of serotonin level in mouse blood at 100 mg/kg, ip bid for 5 days; type: functional; design: scale not given: the % may be the effect or the level left; conditions: route intraperitoneal; in short: as §2
Mus musculus [11] = assay: Reduction of serotonin level in mouse duodenum at 100 mg/kg, ip bid for 8 days; type: functional; design: scale not given: the % may be the effect or the level left; conditions: route intraperitoneal
[12] = Volume of distribution at steady state in C57 albino mouse at 1 mg/kg, iv; type: ADME, organism-based; design: dose 1 mg/kg, route intravenous; conditions: in vivo, read-out: Vdss; in short: as §1
Mus musculus [13] = assay: Reduction of serotonin level in mouse blood at 100 mg/kg, po bid for 5 days; type: functional; design: scale not given: the % may be the effect or the level left; in short: as §2

Compound | IC50 [1] [µM] | EC50 (RBL-2H3) [µM] | further results
Nc1nc(NCc2ccc(-c3ccccc3)cc2)nc(-c2ccc(C[C@H](N)C(=O)O)cc2)n1 | 0.06 | 1.8 | 
C[C@H](c1ccc2ccccc2c1)N(C)c1nc(N)nc(-c2ccc(C[C@H](N)C(=O)O)cc2)n1 | 0.05 | 0.48 | 
CC(Nc1nc(N)nc(-c2ccc(C[C@H](N)C(=O)O)cc2)n1)C12CC3CC(CC(C3)C1)C2 (stereo not given in full) | 0.019 | 0.82 | 
Nc1nc(NCC2CCCCC2)nc(-c2ccc(C[C@H](N)C(=O)O)cc2)n1 | 0.12 | > 11 | 
Nc1nc(NCc2ccccc2)nc(-c2ccc(C[C@H](N)C(=O)O)cc2)n1 | 0.5 | > 11 | 
CC(C)(Nc1nc(N)nc(-c2ccc(C[C@H](N)C(=O)O)cc2)n1)c1ccc2ccccc2c1 | 0.055 | 1.7 | 
Nc1nc(NCc2ccc(Oc3ccccc3)cc2)nc(-c2ccc(C[C@H](N)C(=O)O)cc2)n1 | 0.15 | 3.4 | 
Nc1nc(NCc2ccc(C(F)(F)F)cc2)nc(-c2ccc(C[C@H](N)C(=O)O)cc2)n1 | 0.12 | 36 | 
Cc1ccc(-c2ccc(CNc3nc(N)nc(-c4ccc(C[C@H](N)C(=O)O)cc4)n3)cc2)cc1 | 0.014 | 2.3 | 
Nc1nc(OC(c2ccc3ccccc3c2)C(F)(F)F)nc(-c2ccc(C[C@H](N)C(=O)O)cc2)n1 (stereo not given in full) | 0.32 | 9.6 | 
Cc1ccc(CNc2nc(N)nc(-c3ccc(C[C@H](N)C(=O)O)cc3)n2)cc1C | 0.1 | > 11 | 
Nc1nc(NCc2cccc(-c3ccccc3)c2)nc(-c2ccc(C[C@H](N)C(=O)O)cc2)n1 | 0.038 | 1.4 | 
CC(C)C(Nc1nc(N)nc(-c2ccc(C[C@H](N)C(=O)O)cc2)n1)c1ccc2ccccc2c1 (stereo not given in full) | 0.25 | 5.7 | 
CCC(Nc1nc(N)nc(-c2ccc(C[C@H](N)C(=O)O)cc2)n1)c1ccc2ccccc2c1 (stereo not given in full) | 0.15 | 2.3 | 
C[C@H](Nc1nc(N)nc(-c2ccc(C[C@H](N)C(=O)O)cc2)n1)c1ccc2ccccc2c1 | 0.044 | 2.8 | 
CNc1nc(N[C@H](C)c2ccc3ccccc3c2)nc(-c2ccc(C[C@H](N)C(=O)O)cc2)n1 | 0.61 | 10.2 | 
CC(Nc1nc(N)nc(-c2ccc(C[C@H](N)C(=O)O)cc2)n1)c1ccc(-c2ccccc2)cc1 (stereo not given in full) | 0.024 | 2.5 | 
Nc1nc(NCc2ccc3ccccc3c2)nc(-c2ccc(C[C@H](N)C(=O)O)cc2)n1 |  | 2.1 | 
Nc1nc(NCc2ccc(-c3ccc(C(F)(F)F)cc3)cc2)nc(-c2ccc(C[C@H](N)C(=O)O)cc2)n1 | 0.16 | 4.1 | 
N[C@@H](Cc1ccc(-c2nc(NCc3ccc4ccccc4c3)nc(N3CCOCC3)n2)cc1)C(=O)O | 15.6 | > 40 | 
CC(Nc1ncnc(-c2ccc(C[C@H](N)C(=O)O)cc2)n1)c1ccc2ccccc2c1 (stereo not given in full) | 0.19 | 16.2 | 
C[C@@H](Nc1nc(N)nc(-c2ccc(C[C@H](N)C(=O)O)cc2)n1)c1ccc2ccccc2c1 |  | 0.3 | AUC (Mus musculus [2]): 1.6 µM·h; bioavailability [3]: 5%; Cmax [4]: 500 nM; Activity (Mus musculus [5]): 38%; clearance [6]: 8.33 mL/min/kg; Activity (Mus musculus [7]): 50%; Activity (Mus musculus [8]): 37%; Activity (Mus musculus [9]): inactive; Activity (Mus musculus [10]): 26%; Activity (Mus musculus [11]): 57%; Vd [12]: 0.5 L/kg; Activity (Mus musculus [13]): 17%
CC(C)CC(Nc1nc(N)nc(-c2ccc(C[C@H](N)C(=O)O)cc2)n1)c1ccc2ccccc2c1 (stereo not given in full) | 0.12 | > 11 | 
Nc1nc(NCc2ccccc2-c2ccccc2)nc(-c2ccc(C[C@H](N)C(=O)O)cc2)n1 | 0.007 | 2.2 | 
Nc1nc(NC(c2ccc3ccccc3c2)C(F)(F)F)nc(-c2ccc(C[C@H](N)C(=O)O)cc2)n1 (stereo not given in full) | 0.33 | 6.3 | 
